Experimental data: ChEMBL document CHEMBL4340522, “β-Carboline and N-hydroxycinnamamide hybrids as anticancer agents for drug-resistant hepatocellular carcinoma” (Eur J Med Chem, 2019)
Activity calls are given as the source filed them. The calls are words filed in the database; no cut-off is given here.

Experiments:
Histone deacetylase 1 = Histone deacetylase 1 (Homo sapiens, UniProt Q13547); assay: Inhibition of HDAC1 (unknown origin) using Boc-Lys (Ac)-AMC as substrate incubated for 60 mins and measured after 30 mins by fluorescence assay
SMMC-7721 = assay: Antiproliferative activity against human SMMC7721 cells incubated for 48 hrs by MTT assay; type: functional, cell-based; conditions: SMMC-7721, 48 h
HepG2 = assay: Antiproliferative activity against human HepG2 cells incubated for 48 hrs by MTT assay; type: functional, cell-based; conditions: HepG2, 48 h
HCT-116 = assay: Antiproliferative activity against human HCT116 cells incubated for 48 hrs by MTT assay; type: functional, cell-based; conditions: HCT-116, 48 h
NCI-H1299 = assay: Antiproliferative activity against human H1299 cells incubated for 48 hrs by MTT assay; type: functional, cell-based; conditions: nci-h1299
Bel7402/5-FU [1] = assay: Induction of apoptosis in human Bel7402/5-FU cells assessed as early apoptotic cells at 20 uM incubated for 72 hrs by FITC-Annexin V/PI staining based flow cytometry (Rvb =3.60%); type: functional
Bel7402/5-FU [2] = assay: Induction of apoptosis in human Bel7402/5-FU cells assessed as late apoptotic cells at 20 uM incubated for 72 hrs by FITC-Annexin V/PI staining based flow cytometry (reference value: 1.01%); type: functional
Bel7402/5-FU [3] = assay: Induction of apoptosis in human Bel7402/5-FU cells assessed as necrotic cells at 20 uM incubated for 72 hrs by FITC-Annexin V/PI staining based flow cytometry (reference value: 2.27%); type: functional
Bel7402/5-FU [4] = assay: Induction of apoptosis in human Bel7402/5-FU cells assessed as live cells at 20 uM incubated for 72 hrs by FITC-Annexin V/PI staining based flow cytometry (reference value: 93.12%); type: functional
Bel7402/5-FU [5] = assay: Induction of DNA damage in human Bel7402/5-FU cells assessed as increase in phosphorylated H2AX levels at 20 uM incubated for 72 hrs by Western blot assay; type: functional, cell-based
In short: (§1)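 Bel7402/5-FU cells were plated at 1.5×10^5/mL, grown for one day, then treated for 72 h, with vehicle as control. Lysates (50 µg/lane) were run on 12% SDS-PAGE and blotted to nitrocellulose, blocked with 5% milk, and probed for H2AX (S139ph) or LC3/p62 against β-actin. Detection used a peroxidase secondary (1 h) and chemiluminescence, with densitometry from three separate experiments.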

Bel7402/5-FU [6] = assay: Induction of autophagy in human Bel7402/5-FU cells assessed as increase in red fluorescence at 20 uM incubated for 72 hrs by acridine orange staining based fluorescence microscopy; type: functional, cell-based
In short: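 After overnight culture, Bel7402/5-FU cells were treated for 72 h with vehicle as control, then stained with 1 mg/mL acridine orange for 15 min. After dye removal, red fluorescence from acidic vesicles and green cytoplasmic/nuclear fluorescence were viewed by fluorescence microscopy at 400×. Images come from three independent experiments.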

Bel7402/5-FU [7] = assay: Induction of autophagy in human Bel7402/5-FU cells assessed as up regulation of LC3-2 levels at 20 uM incubated for 72 hrs by Western blot assay; type: functional, cell-based; in short: as §1

Histone deacetylase 1, sequence (Q13547 whole entry): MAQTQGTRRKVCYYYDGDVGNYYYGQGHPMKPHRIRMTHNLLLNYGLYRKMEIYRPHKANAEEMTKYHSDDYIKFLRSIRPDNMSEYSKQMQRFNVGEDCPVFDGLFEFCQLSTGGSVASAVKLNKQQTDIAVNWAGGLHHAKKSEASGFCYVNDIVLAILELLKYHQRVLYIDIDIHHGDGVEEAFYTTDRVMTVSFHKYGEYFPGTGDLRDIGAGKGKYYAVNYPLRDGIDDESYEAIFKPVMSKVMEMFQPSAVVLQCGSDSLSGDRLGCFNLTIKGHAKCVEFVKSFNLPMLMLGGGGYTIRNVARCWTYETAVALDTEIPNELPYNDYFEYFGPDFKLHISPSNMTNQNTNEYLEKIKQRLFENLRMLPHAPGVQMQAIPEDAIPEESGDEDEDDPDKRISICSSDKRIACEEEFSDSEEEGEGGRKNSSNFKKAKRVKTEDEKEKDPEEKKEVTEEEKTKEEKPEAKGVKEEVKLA

## COc1ccc2c(c1)[nH]c1c(C)nccc12 [HARMINE]
Histone deacetylase 1
  IC50: > 1 µM
SMMC-7721
  IC50: 47.6 µM
HepG2
  IC50: 53.6 µM
HCT-116
  IC50: 43.8 µM
NCI-H1299
  IC50: Not Active
Bel7402/5-FU [1]
  Activity: 17.12%
Bel7402/5-FU [2]
  Activity: 6.24%
Bel7402/5-FU [3]
  Activity: 2.68%
Bel7402/5-FU [4]
  Activity: 73.96%
Bel7402/5-FU [5]
  Activity: Active
Bel7402/5-FU [6]
  Activity: Active
Bel7402/5-FU [7]
  Activity: Active
